Data on two compounds can be found in ChEMBL document CHEMBL1157912, “Impact of nature and length of linker incorporated in agonists on toll-like receptor 9-mediated immune responses” (J Med Chem, 2010).

Structures are written as SMILES.

Test [1] concerns the target T1, Toll-like receptor 9 (Mus musculus) (UniProt Q9EQU3).
T1 sequence (whole entry): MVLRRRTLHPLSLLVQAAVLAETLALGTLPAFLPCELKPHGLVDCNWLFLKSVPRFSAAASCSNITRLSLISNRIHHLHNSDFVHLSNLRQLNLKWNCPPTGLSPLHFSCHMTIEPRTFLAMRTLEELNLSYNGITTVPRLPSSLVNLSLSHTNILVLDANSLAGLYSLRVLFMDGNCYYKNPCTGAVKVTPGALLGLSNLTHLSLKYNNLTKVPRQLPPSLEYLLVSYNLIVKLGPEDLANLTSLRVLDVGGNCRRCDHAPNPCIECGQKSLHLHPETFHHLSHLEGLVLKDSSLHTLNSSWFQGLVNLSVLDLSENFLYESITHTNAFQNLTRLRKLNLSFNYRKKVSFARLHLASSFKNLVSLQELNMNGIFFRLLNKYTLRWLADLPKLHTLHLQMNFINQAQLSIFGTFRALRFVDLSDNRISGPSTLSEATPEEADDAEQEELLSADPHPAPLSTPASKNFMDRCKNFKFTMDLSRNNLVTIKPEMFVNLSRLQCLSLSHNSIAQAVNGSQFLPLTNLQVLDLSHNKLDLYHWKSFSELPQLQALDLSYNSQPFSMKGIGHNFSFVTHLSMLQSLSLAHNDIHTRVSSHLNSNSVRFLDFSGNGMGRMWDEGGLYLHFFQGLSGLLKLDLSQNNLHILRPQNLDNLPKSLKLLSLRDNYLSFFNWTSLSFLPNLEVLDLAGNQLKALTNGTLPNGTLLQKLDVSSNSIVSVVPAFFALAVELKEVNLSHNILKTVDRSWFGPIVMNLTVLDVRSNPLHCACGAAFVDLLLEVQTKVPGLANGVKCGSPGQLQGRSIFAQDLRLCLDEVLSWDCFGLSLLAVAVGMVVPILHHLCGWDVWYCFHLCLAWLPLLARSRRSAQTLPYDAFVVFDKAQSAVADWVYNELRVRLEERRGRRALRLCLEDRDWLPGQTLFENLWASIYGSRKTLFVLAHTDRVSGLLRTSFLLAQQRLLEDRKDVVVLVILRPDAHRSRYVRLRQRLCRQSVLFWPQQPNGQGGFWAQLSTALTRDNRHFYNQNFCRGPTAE
The test is described as follows: Induction of TLR9-mediated IL12 production in C57BL/6 mouse spleen cells after 24 hrs by ELISA. In kind it is cell-based. The method, boiled down: (§1)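 C57BL/6 mouse spleen cells were cultured with agonists at 0.1, 0.3, 1, 3 and 10 μg/mL for 24 h. Secreted IL-12 and IL-6 in the supernatants were measured by ELISA. Values are averages of triplicate wells from one representative of at least two independent experiments.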
On the technique in general: In an ELISA, binding on a coated surface is turned into a signal by an enzyme label.

Test [2] deals with T1, Toll-like receptor 9 (Mus musculus). In words: Induction of TLR9-mediated IL6 production in C57BL/6 mouse spleen cells after 24 hrs by ELISA. In kind it is cell-based. The method, boiled down:
as §1

In test [3] the target is T2, Toll-like receptor 9 (Homo sapiens) (UniProt Q9NR96).
T2 sequence (whole entry): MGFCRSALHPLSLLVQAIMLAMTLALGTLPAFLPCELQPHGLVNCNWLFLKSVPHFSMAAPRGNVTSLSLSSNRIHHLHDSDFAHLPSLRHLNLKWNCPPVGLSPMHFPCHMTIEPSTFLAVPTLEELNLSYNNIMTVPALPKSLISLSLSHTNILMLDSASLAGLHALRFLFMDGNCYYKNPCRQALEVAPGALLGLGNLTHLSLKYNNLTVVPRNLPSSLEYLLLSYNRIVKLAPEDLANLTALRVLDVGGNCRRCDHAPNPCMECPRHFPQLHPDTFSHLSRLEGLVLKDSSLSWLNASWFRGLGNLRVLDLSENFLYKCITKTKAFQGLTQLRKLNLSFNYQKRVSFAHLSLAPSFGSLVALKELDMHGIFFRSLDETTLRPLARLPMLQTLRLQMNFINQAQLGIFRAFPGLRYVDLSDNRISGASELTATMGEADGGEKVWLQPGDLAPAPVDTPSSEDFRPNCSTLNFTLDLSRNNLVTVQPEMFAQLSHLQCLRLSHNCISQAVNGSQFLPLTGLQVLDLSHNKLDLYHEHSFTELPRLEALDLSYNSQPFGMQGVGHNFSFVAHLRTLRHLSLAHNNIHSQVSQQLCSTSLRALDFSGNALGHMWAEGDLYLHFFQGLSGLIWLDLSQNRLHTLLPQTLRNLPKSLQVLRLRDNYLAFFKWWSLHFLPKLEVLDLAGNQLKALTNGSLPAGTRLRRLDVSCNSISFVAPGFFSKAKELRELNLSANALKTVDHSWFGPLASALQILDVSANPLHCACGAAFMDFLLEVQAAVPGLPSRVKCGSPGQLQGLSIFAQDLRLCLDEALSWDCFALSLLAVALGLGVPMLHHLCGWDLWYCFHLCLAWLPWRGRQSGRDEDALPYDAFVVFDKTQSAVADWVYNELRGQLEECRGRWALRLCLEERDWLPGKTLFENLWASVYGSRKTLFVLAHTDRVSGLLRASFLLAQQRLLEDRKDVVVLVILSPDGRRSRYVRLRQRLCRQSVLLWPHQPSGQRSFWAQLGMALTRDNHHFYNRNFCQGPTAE
The test is described as follows: Induction of TLR9-mediated immune stimulation in human PBMC assessed as IL1Ralpha production at 10 ug/ml after 24 hrs by luminex multiplex assay (RVb = 0.12 +/- 0.03 ng/ml).

Test [4] deals with T2, Toll-like receptor 9 (Homo sapiens). The test is described as follows: Induction of TLR9-mediated immune stimulation in human PBMC assessed as IL2R production at 2 ug/ml after 24 hrs by luminex multiplex assay (RVb = 0.02 +/- 0.01 ng/ml).
The target is the same in test [5]. In words: Induction of TLR9-mediated immune stimulation in human PBMC assessed as IL6 production at 2 ug/ml after 24 hrs by luminex multiplex assay (RVb = 0.01 ng/ml).
For test [6] the target is unchanged. The test is described as follows: Induction of TLR9-mediated immune stimulation in human PBMC assessed as IL12 production at 10 ug/ml after 24 hrs by luminex multiplex assay (RVb = 0.00 ng/ml).
Test [7] shares this target. The test is described as follows: Induction of TLR9-mediated immune stimulation in human PBMC assessed as MIP1alpha production at 10 ug/ml after 24 hrs by luminex multiplex assay (RVb = 0.01 ng/ml).
The target is the same in test [8]. In words: Induction of TLR9-mediated immune stimulation in human PBMC assessed as IP10 production at 10 ug/ml after 24 hrs by luminex multiplex assay (RVb = 0.00 ng/ml).
The target is the same in test [9]. In words: Induction of TLR9-mediated immune stimulation in human PBMC assessed as MCP1 production at 2 ug/ml after 24 hrs by luminex multiplex assay (RVb = 0.08 +/- 0.02 ng/ml).
Test [10] has the same target. The test is described as follows: Induction of TLR9-mediated human B cell proliferation assessed as [3H]thymidine uptake after 56 hrs by scintillation counting. The method, boiled down: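 B cells were purified from human PBMCs (healthy volunteers), about 1 × 10⁵ cells, and stimulated with various agonist concentrations for 56 h. Cells were then pulsed with 0.75 μCi [³H]-thymidine and harvested 16 h later. Incorporation was counted by scintillation and reported as cpm.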

In the case of `Cc1cn([C@H]2C[C@H](O[C@@H]3C[C@@H](O)C[C@@H](OP(=O)(S)O[C@H]4C[C@H](n5cc(C)c(=O)[nH]c5=O)O[C@@H]4COP(=O)(S)O[C@H]4[C@@H](O)[C@H](n5ccc(N)nc5=O)O[C@@H]4COP(=O)(S)O[C@H]4C[C@H](n5cc(C)c(=O)[nH]c5=O)O[C@@H]4COP(=O)(S)O[C@H]4C[C@H](n5cc(C)c(=O)[nH]c5=O)O[C@@H]4COP(=O)(S)O[C@H]4C[C@H](n5ccc6c(=O)[nH]c(N)nc65)O[C@@H]4COP(=O)(S)O[C@H]4[C@@H](O)[C@H](n5ccc(N)nc5=O)O[C@@H]4COP(=O)(S)O[C@H]4C[C@H](n5cc(C)c(=O)[nH]c5=O)O[C@@H]4COP(=O)(S)O[C@H]4[C@@H](O)[C@H](n5cnc6c(=O)[nH]c(N)nc65)O[C@@H]4COP(=O)(S)O[C@H]4C[C@H](n5cc(C)c(=O)[nH]c5=O)O[C@@H]4COP(=O)(S)O[C@H]4[C@@H](O)[C@H](n5ccc(N)nc5=O)O[C@@H]4COP(=O)(S)O[C@H]4C[C@H](n5cc(C)c(=O)[nH]c5=O)O[C@@H]4CO)C3)[C@@H](COP(=O)(S)O[C@H]3[C@@H](O)[C@H](n4ccc(N)nc4=O)O[C@@H]3COP(=O)(S)O[C@H]3C[C@H](n4cc(C)c(=O)[nH]c4=O)O[C@@H]3COP(=O)(S)O[C@H]3C[C@H](n4cc(C)c(=O)[nH]c4=O)O[C@@H]3COP(=O)(S)O[C@H]3C[C@H](n4ccc5c(=O)[nH]c(N)nc54)O[C@@H]3COP(=O)(S)O[C@H]3[C@@H](O)[C@H](n4ccc(N)nc4=O)O[C@@H]3COP(=O)(S)O[C@H]3C[C@H](n4cc(C)c(=O)[nH]c4=O)O[C@@H]3COP(=O)(S)O[C@H]3[C@@H](O)[C@H](n4cnc5c(=O)[nH]c(N)nc54)O[C@@H]3COP(=O)(S)O[C@H]3C[C@H](n4cc(C)c(=O)[nH]c4=O)O[C@@H]3COP(=O)(S)O[C@H]3[C@@H](O)[C@H](n4ccc(N)nc4=O)O[C@@H]3COP(=O)(S)O[C@H]3C[C@H](n4cc(C)c(=O)[nH]c4=O)O[C@@H]3CO)O2)c(=O)[nH]c1=O` (stereo not given in full), the Activity entry in [1] was “Dose-dependent effect”; in test [2], “Dose-dependent effect”; in test [3], 109 ng/mL; in test [4], 0.02 ng/mL; in test [5], 0.3 ng/mL; in test [6] it was 0.21 ng/mL. In addition, the Activity in test [7] was 0.76 ng/mL; in test [8], 0.03 ng/mL; in test [9], 0.25 ng/mL; in test [10], “Dose-dependent effect”.
On to `Cc1cn([C@H]2C[C@H](OCCOCCOCCOCCOP(=O)(S)O[C@H]3C[C@H](n4cc(C)c(=O)[nH]c4=O)O[C@@H]3COP(=O)(S)O[C@H]3[C@@H](O)[C@H](n4ccc(N)nc4=O)O[C@@H]3COP(=O)(S)O[C@H]3C[C@H](n4cc(C)c(=O)[nH]c4=O)O[C@@H]3COP(=O)(S)O[C@H]3C[C@H](n4cc(C)c(=O)[nH]c4=O)O[C@@H]3COP(=O)(S)O[C@H]3C[C@H](n4ccc5c(=O)[nH]c(N)nc54)O[C@@H]3COP(=O)(S)O[C@H]3[C@@H](O)[C@H](n4ccc(N)nc4=O)O[C@@H]3COP(=O)(S)O[C@H]3C[C@H](n4cc(C)c(=O)[nH]c4=O)O[C@@H]3COP(=O)(S)O[C@H]3[C@@H](O)[C@H](n4cnc5c(=O)[nH]c(N)nc54)O[C@@H]3COP(=O)(S)O[C@H]3C[C@H](n4cc(C)c(=O)[nH]c4=O)O[C@@H]3COP(=O)(S)O[C@H]3[C@@H](O)[C@H](n4ccc(N)nc4=O)O[C@@H]3COP(=O)(S)O[C@H]3C[C@H](n4cc(C)c(=O)[nH]c4=O)O[C@@H]3CO)[C@@H](COP(=O)(S)O[C@H]3[C@@H](O)[C@H](n4ccc(N)nc4=O)O[C@@H]3COP(=O)(S)O[C@H]3C[C@H](n4cc(C)c(=O)[nH]c4=O)O[C@@H]3COP(=O)(S)O[C@H]3C[C@H](n4cc(C)c(=O)[nH]c4=O)O[C@@H]3COP(=O)(S)O[C@H]3C[C@H](n4ccc5c(=O)[nH]c(N)nc54)O[C@@H]3COP(=O)(S)O[C@H]3[C@@H](O)[C@H](n4ccc(N)nc4=O)O[C@@H]3COP(=O)(S)O[C@H]3C[C@H](n4cc(C)c(=O)[nH]c4=O)O[C@@H]3COP(=O)(S)O[C@H]3[C@@H](O)[C@H](n4cnc5c(=O)[nH]c(N)nc54)O[C@@H]3COP(=O)(S)O[C@H]3C[C@H](n4cc(C)c(=O)[nH]c4=O)O[C@@H]3COP(=O)(S)O[C@H]3[C@@H](O)[C@H](n4ccc(N)nc4=O)O[C@@H]3COP(=O)(S)O[C@H]3C[C@H](n4cc(C)c(=O)[nH]c4=O)O[C@@H]3CO)O2)c(=O)[nH]c1=O` (stereo not given in full), for which the Activity entry in test [1] was “Dose-dependent effect”; in test [2], “Dose-dependent effect”; in test [3], 69.9 ng/mL; in test [4], 0.04 ng/mL; in [5], 0.14 ng/mL; in [6], 0.15 ng/mL. Further, the Activity was 0.27 ng/mL in test [7], 0.03 ng/mL in test [8], 0.22 ng/mL in [9] and “Dose-dependent effect” in test [10].
